Compound activity as filed in PubChem BioAssay.
This is a sample that favours compounds with a hit; in the whole collection about 2.3% have one here.
TRPC4 inh = inhibitors of mouse TRPC4 channel, primary screen, Fluo4 calcium, HEK293 TRPC4beta/mu-opioid cells; Short transient receptor potential channel 4 (Mus musculus), Q9QUQ5; DAMGO-evoked Fluo4 calcium flux; active compounds read low; B-score at 10 µM; 0.39% of 300,000 active;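 active = B-score over 3 SD under the library average, no early fluorescence shift, positive overall ratio signal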
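Signal: kinetic Fluo4 fluorescence imaging of calcium influx. Material: stable TRPC4beta/mu-opioid receptor HEK293 cells. Probe or stimulus: DAMGO in two steps, submaximal then maximal.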
TRPC4 act = activators of mouse TRPC4 channel, primary screen, Fluo4 calcium, HEK293 TRPC4beta/mu-opioid cells; Short transient receptor potential channel 4 (Mus musculus), Q9QUQ5; Fluo4 calcium fluorescence; active compounds read high; B-score at 10 µM; 0.49% of 310,000 active; AID 2237, 2010;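 active = B-score above 5 SD of library B-scores, and initial fluorescence ratio not above library mean plus 5 SD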;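 note: positive B-score marks a calcium rise read as TRPC4 activation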
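system = HEK293 cells stably co-expressing mouse TRPC4beta and mu-opioid receptor | schedule = Fluo4 dye loading 45 min at room temperature, 110 s recording | measure = B-scored integrated calcium fluorescence ratio | signal = Fluo4 calcium-sensitive dye fluorescence, kinetic, 1 Hz baseline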
TRPC6 inhibitor = mouse TRPC6 channel inhibitors, primary screen, cell-based, HEK293, membrane potential dye | Short transient receptor potential channel 6 (Mus musculus), Q61143 | ACh-evoked depolarization; active compounds read low | B-score at 10 µM | 1.1% of 310,000 active;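 active = B-score under library mean minus 3 SD, initial fluorescence not abnormally high, positive integrated signal ratio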;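 note: B-score derived from integrated fluorescence ratio over the kinetic read; more negative B-score means stronger inhibition of depolarization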
TRPC6 activator = mouse TRPC6 channel activators, primary screen, cell-based, HEK293, membrane potential dye | Short transient receptor potential channel 6 (Mus musculus), Q61143 | 0.13% of 310,000 active | B-score at 10 µM | AID 2550, 2010 | HEK293-TRPC6 membrane potential dye fluorescence; active compounds read high;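 active = B-score of the integrated fluorescence ratio above library mean plus 3 SD, and starting fluorescence ratio within library mean plus 5 SD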;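 note: higher score means more depolarization so channel activation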
TRPC4 potent = positive allosteric modulators of TRPC4, primary screen, cell-based, mouse TRPC4beta, HEK293 mu-opioid, Fluo-4 calcium. Short transient receptor potential channel 4 (Mus musculus), Q9QUQ5. B-score at 10 µM. AID 2227, 2009. 0.42% of 310,000 active. DAMGO EC20, Fluo-4 Ca2+ flux; active compounds read high;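 active = B-score of calcium response area above 5 SD of library B-scores, with initial fluorescence ratio within 5 SD of library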;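 note: B-score of integrated fluorescence ratio over time as area under calcium response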
* hit, by the source's call; i = inactive.

SMILES | TRPC4 inh | TRPC4 act | TRPC6 inhibitor | TRPC6 activator | TRPC4 potent
Cc1nnc2sc(-c3csc4c3CCCC4)nn12 | -6* | i | i | i | i
Cc1ccc(S(=O)(=O)Nc2cccc(C(=O)NCC(c3ccco3)N3CCCC3)c2)cc1F (stereo not drawn) | -6* | 53* | i | i | i
CN(C)CCCNC(=S)NCC(c1ccc(Cl)cc1Cl)c1c[nH]c2ccccc12 (stereo not drawn) | i | i | i | i | 12*
CC(=O)N1CCN(c2ccc(NC(=O)c3cccc([N+](=O)[O-])c3)cc2)CC1 | i | i | i | i | i
CCOc1ccc(CNCCNC(=O)c2nonc2N)cc1 | i | i | i | i | i
Cc1ccc[n+](Cc2ccc([N+](=O)[O-])cc2)c1 | i | i | i | i | i
Cc1cccc(NC(=O)CSc2nnc(CNC(=O)c3ccco3)n2C)c1 | i | i | i | i | i
Cc1ccc(C(=O)NC(=S)NNC(=O)c2ccccc2)cc1 | i | 90* | i | i | i
Cc1ccc(C(=O)NCCCNCCCNC(=O)c2ccc(C)nc2)cn1 | i | i | i | i | i
Cc1cccc(C(=O)NC(=S)NNC(=O)COc2ccc(Cl)cc2)c1 | i | 68* | i | i | i
Cc1ccc(S(=O)(=O)N(C)C)cc1NC(=O)COC(=O)C1CCN(S(=O)(=O)c2cccs2)CC1 | i | i | i | i | i
CCC(SC1=NCCS1)C(=O)Nc1ccc(S(N)(=O)=O)cc1 (stereo not drawn) | i | i | i | i | i
O=C(Nc1ccccc1N1CCN(C(=O)c2ccc(Cl)cc2)CC1)c1cccc([N+](=O)[O-])c1 | -6* | i | i | i | i
CC1=C(C#N)c2nc(N)c(C#N)c(C)c2/C1=C\c1ccc(C)cc1 | i | i | -6.42* | i | i
O=S(=O)(c1ccccc1)c1nnn2c1nc(NC1CCN(Cc3ccccc3)CC1)c1cc(Cl)ccc12 | -6* | 148* | i | i | i
Cc1ccnc(NC(=O)COc2ccc3c(c2)CCC3)c1 | i | i | i | i | i
O=C(CCNC(=O)Cn1ccc2ccccc2c1=O)NCCN1CCN(c2cccc(Cl)c2)CC1 | -6* | i | i | i | i
CCNS(=O)(=O)c1ccc(Br)c(OC)c1 | -6* | i | i | i | i
Cc1cccc(NC(=O)CN2C(=O)CCS(=O)(=O)c3ccccc32)c1C | i | i | i | i | i
CCOC(=O)N1c2ccccc2Sc2ccccc21 | i | i | i | i | i
COc1ccc(OC2CCN(S(=O)(=O)c3cccc(F)c3)CC2)cc1 | i | i | i | i | 11*
CC(C)COP(=O)(CNC(=O)CN1C(=O)c2ccccc2S1(=O)=O)OCC(C)C | i | i | i | i | i
CCN(CC(=O)Nc1ccccc1C(F)(F)F)C(=O)c1ccc(=O)n(Cc2ccccc2)n1 | i | i | i | i | i
COc1ccc2oc(CS(=O)c3ccccc3)c(C(=O)O)c2c1 (stereo not drawn) | i | i | i | i | i
CCN1/C(=C\c2ccc3cc(C)ccc3[n+]2CC)Sc2cc(C)c(C)cc21 | i | 131* | i | i | 29*
SMILES | TRPC4 inh | TRPC4 act | TRPC6 inhibitor | TRPC6 activator | TRPC4 potent
O=C(NCCN1CCOCC1)c1cc2sccc2n1Cc1ccc(F)cc1 | -7* | i | i | i | i
OC(C#CCN1CCCCC1)c1ccccc1 (stereo not drawn) | i | i | i | i | i
Oc1c(Cl)cc(Cl)cc1Sc1cc(Cl)cc(Cl)c1O | i | 86* | -8.38* | i | i
Cc1ccc2occ(/C=N/NC(=O)[C@@H](N)Cc3ccccc3)c(=O)c2c1 | i | i | i | i | 12*
COc1cc(NC(=O)CCCNC(=O)Cn2cnc3sc(C)c(C)c3c2=O)cc(OC)c1OC | i | i | i | i | i
Cc1ccc(Oc2ccccc2NC(=O)CSCC(=O)Nc2cc(C)on2)cc1 | -6* | i | i | i | i
Cc1ccc(OC(C)C(=O)N(Cc2cccs2)C2CCS(=O)(=O)C2)cc1C (stereo not drawn) | i | i | i | i | i
